From ChEMBL document CHEMBL2380204, “Discovery of a new HIV-1 inhibitor scaffold and synthesis of potential prodrugs of indazoles” (Bioorg Med Chem Lett, 2013)
In brackets after ≈: the same amount, converted by molar mass.

Key:
[1] = test system: Plasma; test: Prodrug activation in 80% phosphate buffered human plasma assessed as compound remaining after 40 mins at pH 7.4; assay type: cell-free; details: pH 7.4, 40 min
Summary of the method: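 Incubated in phosphate-buffered 80% human plasma at pH 7.4 and 37 °C. Percent of compound remaining measured at 40 min, along with time-dependent formation of the parent indazole.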

[2] = Aqueous solubility in phosphate buffer at pH 7.4; assay type: physicochemical
Summary of the method: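 Aqueous solubility measured in phosphate buffer at pH 7.4 as a preliminary screen. Reported in µM.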

[3] = Chemical stability in phosphate buffer after 40 mins at pH 7.4; assay type: physicochemical; details: pH 7.4, 40 min
Summary of the method: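 Compound incubated in phosphate buffer at pH 7.4 and 37 °C for 40 min. Hydrolysis monitored.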

[4] = Therapeutic index, ratio of TC50 for human MT4 cells to EC50 for Human immunodeficiency virus 1 NL43 infected in human MT4 cells; assay type: cell-based; details: read-out: TI
Summary of the method: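 Index calculated as TC50/EC50. TC50 and EC50 are each the mean of two experiments.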

[5] = test system: Human immunodeficiency virus 1; test: Antiviral activity against 0.0005 MOI Human immunodeficiency virus 1 NL43 infected in human MT4 cells assessed as protection against virus-induced cytopathicity after 4 days by WST1 assay; assay type: functional, organism-based; details: Human immunodeficiency virus 1, NL43, MT4, 96 h
Summary of the method: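 Antiviral EC50 defined as 50% effective concentration. Values are the mean of two experiments, with SD normally under 20%.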

[6] = Metabolic stability in mouse liver microsomes after 40 mins by LC-MS/MS analysis; assay type: ADME, Microsome; details: read-out: Stability
[7] = Cytotoxicity against human MT4 cells by WST1 assay; assay type: cell-based; details: read-out: TC50 (the source's name)
Summary of the method: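 TC50 defined as 50% toxic concentration. Values are the mean of two experiments, with SD normally under 20%.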

Stability [1] | solubility [2] [µM] | Stability [3] | remaining at 40 min [6] [%] | Compound | selectivity ratio [4] | EC50 [5] [µM] | CC50 [7] [µM]
Stable | 66 (≈ 32.3 µg/mL) |  |  | O=C(O)c1ccccc1C(=O)OCn1ncc2cc(Nc3ncc(-c4ccc(Cl)cc4)o3)ccc21 |  |  | 
35% | 60 (≈ 26.5 µg/mL) | Stable |  | O=C(O)CCC(=O)OCn1ncc2cc(Nc3ncc(-c4ccc(Cl)cc4)o3)ccc21 |  |  | 
 |  |  |  | O=[N+]([O-])c1ccc(N2CCCC(Nc3ccc4[nH]ncc4c3)C2)c(F)c1 (configuration not stated) | 10 | 13 | 
 |  |  |  | COc1cccc(-c2nc(Nc3ccc4[nH]ncc4c3)c3c(F)cccc3n2)c1 | 10 | 11 | 
 |  |  |  | O=C(NCc1ccc([N+](=O)[O-])cc1F)Nc1ccc2[nH]ncc2c1 | 15 | 6 | 
 |  |  | 9 | c1ccc(-c2cnc(Nc3ccc4[nH]ncc4c3)o2)cc1 | > 45 | 2 | > 90
 |  |  |  | Clc1ccccc1-c1cnc(Nc2ccc3[nH]ncc3c2)o1 | > 11 | 9 | > 100
 |  |  |  | Clc1cccc(-c2cnc(Nc3ccc4[nH]ncc4c3)o2)c1 | > 1.9 | 54 | > 100
 | 0.2 (≈ 0.0621 µg/mL) |  | 83 | Clc1ccc(-c2cnc(Nc3ccc4[nH]ncc4c3)o2)cc1 | > 30 | 3 | > 90
 |  |  |  | COc1ccccc1-c1cnc(Nc2ccc3[nH]ncc3c2)o1 | > 1 | 100 | > 100
 |  |  |  | COc1cccc(-c2cnc(Nc3ccc4[nH]ncc4c3)o2)c1 | > 45 | 2 | > 90
 |  |  |  | COc1ccc(-c2cnc(Nc3ccc4[nH]ncc4c3)o2)cc1 | > 1 | 100 | > 100
 |  |  |  | c1cc2[nH]ncc2cc1Nc1ncc(-c2ccc3c(c2)OCO3)o1 | 31 | 2.7 | 83
 |  |  |  | COc1cc(-c2cnc(Nc3ccc4[nH]ncc4c3)o2)ccc1Cl | 53 | 1.5 | 80
 |  |  |  | Clc1ccc(-c2cnc(Nc3ccc4[nH]ncc4c3)o2)cc1Cl | > 2.9 | 35 | > 100
 |  |  |  | COc1ccc(-c2cnc(Nc3ccc4[nH]ncc4c3)o2)cc1OC | 50 | 0.42 | 21
